Results published in the M2OR odorant receptor database.

How the values were obtained:
Settings in all cases: stereoisomer not certain
OR8D1 (Homo sapiens) = target: T1, OR8D1 (Homo sapiens) (UniProt Q8WZ84)
T1 sequence (whole entry): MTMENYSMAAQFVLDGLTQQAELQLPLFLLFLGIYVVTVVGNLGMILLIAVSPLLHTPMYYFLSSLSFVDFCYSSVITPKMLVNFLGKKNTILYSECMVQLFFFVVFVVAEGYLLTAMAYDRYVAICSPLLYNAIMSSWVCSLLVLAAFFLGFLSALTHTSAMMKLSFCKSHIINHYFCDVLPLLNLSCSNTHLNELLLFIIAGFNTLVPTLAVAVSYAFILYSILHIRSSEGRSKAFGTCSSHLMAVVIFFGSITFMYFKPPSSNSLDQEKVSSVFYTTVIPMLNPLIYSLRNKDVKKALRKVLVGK
Outline: (§1)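 Each receptor–molecule pair is labelled responsive or non-responsive (inactive) according to whether the original authors judged the measured signal statistically different from baseline. The data were taken from the main text and supplementary material of published papers and checked for typos and inconsistencies. Assay methods differed by source, with transient luciferase assays in mammalian cell lines being common.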

OR8B8 (Homo sapiens) = OR8B8 (Homo sapiens) (UniProt Q15620)
Chain of OR8B8 (Homo sapiens) (Q15620 whole entry): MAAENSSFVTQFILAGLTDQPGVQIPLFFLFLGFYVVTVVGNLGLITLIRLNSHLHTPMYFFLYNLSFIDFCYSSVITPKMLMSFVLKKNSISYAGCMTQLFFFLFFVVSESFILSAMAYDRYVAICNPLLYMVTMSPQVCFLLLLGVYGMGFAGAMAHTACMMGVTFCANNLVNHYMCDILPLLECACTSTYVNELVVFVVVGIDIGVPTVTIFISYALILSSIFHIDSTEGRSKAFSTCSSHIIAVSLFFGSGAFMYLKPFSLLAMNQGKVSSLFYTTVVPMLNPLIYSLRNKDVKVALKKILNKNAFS
Outline: as §1

OR8B8 L101P = tested on: OR8B8 L101P
Chain of OR8B8 L101P (as listed by the source, stated change not applied): as the sequence (Q15620 whole entry) above, with L101P counted along it
Outline: as §1

OR8D1 C127G L194P = tested on: OR8D1 C127G L194P
Outline: as §1

OR8D1 L194P = tested on: OR8D1 L194P
Chain of OR8D1 L194P (as listed by the source, stated change not applied): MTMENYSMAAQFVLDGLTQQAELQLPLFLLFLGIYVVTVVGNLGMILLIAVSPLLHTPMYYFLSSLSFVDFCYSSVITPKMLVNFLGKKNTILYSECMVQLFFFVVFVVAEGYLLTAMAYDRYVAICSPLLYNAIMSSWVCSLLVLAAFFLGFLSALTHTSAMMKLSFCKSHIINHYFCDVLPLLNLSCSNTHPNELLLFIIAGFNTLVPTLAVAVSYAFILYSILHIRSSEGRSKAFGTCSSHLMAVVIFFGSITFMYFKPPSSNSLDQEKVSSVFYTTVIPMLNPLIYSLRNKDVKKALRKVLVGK
Outline: as §1

OR8D2 (Homo sapiens) = OR8D2 (Homo sapiens) (UniProt Q9GZM6)
Chain of OR8D2 (Homo sapiens) (Q9GZM6 whole entry): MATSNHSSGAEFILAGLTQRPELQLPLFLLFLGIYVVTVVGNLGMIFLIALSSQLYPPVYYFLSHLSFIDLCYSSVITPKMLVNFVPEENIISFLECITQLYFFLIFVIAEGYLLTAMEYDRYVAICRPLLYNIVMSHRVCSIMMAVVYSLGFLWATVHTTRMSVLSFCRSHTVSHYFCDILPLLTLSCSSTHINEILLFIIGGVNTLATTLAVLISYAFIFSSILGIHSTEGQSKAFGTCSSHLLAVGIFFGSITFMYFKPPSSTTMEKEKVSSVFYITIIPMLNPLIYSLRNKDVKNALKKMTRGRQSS
Outline: as §1

OR8D4 (Homo sapiens) = OR8D4 (Homo sapiens) (UniProt Q8NGM9)
Chain of OR8D4 (Homo sapiens) (Q8NGM9 whole entry): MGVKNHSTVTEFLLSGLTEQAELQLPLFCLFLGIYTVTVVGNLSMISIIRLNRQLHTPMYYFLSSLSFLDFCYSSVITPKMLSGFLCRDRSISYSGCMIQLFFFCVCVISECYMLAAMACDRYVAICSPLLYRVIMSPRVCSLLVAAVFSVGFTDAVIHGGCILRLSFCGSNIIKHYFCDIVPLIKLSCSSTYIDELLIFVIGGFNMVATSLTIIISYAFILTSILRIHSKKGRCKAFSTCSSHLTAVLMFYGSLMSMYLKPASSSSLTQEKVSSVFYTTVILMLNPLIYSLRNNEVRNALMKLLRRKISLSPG
Outline: as §1

OR8D4 C120Y R133K = tested on: OR8D4 C120Y R133K
Outline: as §1

OR8G1 (Homo sapiens) = OR8G1 (Homo sapiens) (UniProt Q15617)
Chain of OR8G1 (Homo sapiens) (Q15617 whole entry): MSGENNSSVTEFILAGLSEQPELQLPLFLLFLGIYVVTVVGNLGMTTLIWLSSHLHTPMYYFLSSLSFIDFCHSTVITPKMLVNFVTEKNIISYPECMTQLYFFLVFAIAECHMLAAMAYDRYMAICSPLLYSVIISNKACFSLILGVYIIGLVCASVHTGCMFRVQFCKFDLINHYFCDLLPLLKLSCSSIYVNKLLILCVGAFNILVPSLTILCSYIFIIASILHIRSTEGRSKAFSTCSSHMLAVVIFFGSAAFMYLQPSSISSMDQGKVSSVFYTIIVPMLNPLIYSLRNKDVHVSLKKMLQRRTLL
Outline: as §1

OR8G5 (Homo sapiens) = OR8G5 (Homo sapiens) (UniProt Q8NG78)
Chain of OR8G5 (Homo sapiens) (Q8NG78 whole entry): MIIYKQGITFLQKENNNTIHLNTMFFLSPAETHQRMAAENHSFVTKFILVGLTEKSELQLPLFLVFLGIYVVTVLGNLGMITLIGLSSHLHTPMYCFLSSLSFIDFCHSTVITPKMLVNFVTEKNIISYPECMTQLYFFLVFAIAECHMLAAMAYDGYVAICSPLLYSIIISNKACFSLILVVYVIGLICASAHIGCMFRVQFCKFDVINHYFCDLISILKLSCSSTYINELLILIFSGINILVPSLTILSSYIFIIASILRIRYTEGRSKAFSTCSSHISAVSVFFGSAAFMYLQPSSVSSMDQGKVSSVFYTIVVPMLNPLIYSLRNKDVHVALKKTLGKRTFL
Outline: as §1

OR8H1 (Homo sapiens) = OR8H1 (Homo sapiens) (UniProt Q8NGG4)
Chain of OR8H1 (Homo sapiens) (Q8NGG4 whole entry): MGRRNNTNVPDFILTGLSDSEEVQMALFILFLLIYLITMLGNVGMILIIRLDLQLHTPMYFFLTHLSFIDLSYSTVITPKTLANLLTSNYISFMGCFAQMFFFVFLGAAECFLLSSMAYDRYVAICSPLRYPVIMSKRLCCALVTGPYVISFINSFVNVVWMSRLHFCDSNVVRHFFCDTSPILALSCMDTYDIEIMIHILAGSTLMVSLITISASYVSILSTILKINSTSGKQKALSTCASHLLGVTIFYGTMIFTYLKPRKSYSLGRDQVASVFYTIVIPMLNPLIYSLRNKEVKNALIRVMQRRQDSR
Outline: as §1

OR8H2 (Homo sapiens) = OR8H2 (Homo sapiens) (UniProt Q8N162)
Chain of OR8H2 (Homo sapiens) (Q8N162 whole entry): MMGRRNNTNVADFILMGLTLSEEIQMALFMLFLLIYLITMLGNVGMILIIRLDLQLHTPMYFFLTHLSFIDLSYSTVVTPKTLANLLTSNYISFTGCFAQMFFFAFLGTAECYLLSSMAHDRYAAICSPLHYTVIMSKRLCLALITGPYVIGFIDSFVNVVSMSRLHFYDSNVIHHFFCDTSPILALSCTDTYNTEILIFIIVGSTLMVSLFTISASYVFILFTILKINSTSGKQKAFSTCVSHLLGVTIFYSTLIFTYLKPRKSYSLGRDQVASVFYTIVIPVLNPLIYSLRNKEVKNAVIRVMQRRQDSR
Outline: as §1

OR8H2 H120Y Y169C V284M = tested on: OR8H2 H120Y Y169C V284M
Outline: as §1

OR8H3 (Homo sapiens) = OR8H3 (Homo sapiens) (UniProt Q8N146)
Chain of OR8H3 (Homo sapiens) (Q8N146 whole entry): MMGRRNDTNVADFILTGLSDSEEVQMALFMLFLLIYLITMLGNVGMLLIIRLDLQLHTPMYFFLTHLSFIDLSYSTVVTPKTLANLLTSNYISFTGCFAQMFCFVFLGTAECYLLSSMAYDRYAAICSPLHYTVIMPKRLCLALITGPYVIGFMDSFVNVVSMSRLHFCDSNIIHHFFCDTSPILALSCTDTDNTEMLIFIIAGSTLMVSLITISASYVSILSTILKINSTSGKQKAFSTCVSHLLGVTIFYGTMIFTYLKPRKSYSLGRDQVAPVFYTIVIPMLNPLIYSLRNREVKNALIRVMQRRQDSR
Outline: as §1

OR8H3 = tested on: OR8H3
Chain of OR8H3 (as listed by the source): as the sequence (Q8N146 whole entry) above, with P137S counted along it
Outline: as §1

OR8I2 (Homo sapiens) = OR8I2 (Homo sapiens) (UniProt Q8N0Y5)
Chain of OR8I2 (Homo sapiens) (Q8N0Y5 whole entry): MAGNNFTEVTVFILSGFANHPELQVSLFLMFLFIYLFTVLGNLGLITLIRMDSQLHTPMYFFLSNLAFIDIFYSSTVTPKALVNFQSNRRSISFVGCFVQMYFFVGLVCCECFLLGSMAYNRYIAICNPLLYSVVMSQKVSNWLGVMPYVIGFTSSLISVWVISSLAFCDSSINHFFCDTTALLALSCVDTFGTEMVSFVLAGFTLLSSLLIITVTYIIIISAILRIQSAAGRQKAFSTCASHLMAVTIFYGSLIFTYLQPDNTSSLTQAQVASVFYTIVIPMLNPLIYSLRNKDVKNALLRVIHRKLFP
Outline: as §1

OR8J1 (Homo sapiens) = OR8J1 (Homo sapiens) (UniProt Q8NGP2)
Chain of OR8J1 (Homo sapiens) (Q8NGP2 whole entry): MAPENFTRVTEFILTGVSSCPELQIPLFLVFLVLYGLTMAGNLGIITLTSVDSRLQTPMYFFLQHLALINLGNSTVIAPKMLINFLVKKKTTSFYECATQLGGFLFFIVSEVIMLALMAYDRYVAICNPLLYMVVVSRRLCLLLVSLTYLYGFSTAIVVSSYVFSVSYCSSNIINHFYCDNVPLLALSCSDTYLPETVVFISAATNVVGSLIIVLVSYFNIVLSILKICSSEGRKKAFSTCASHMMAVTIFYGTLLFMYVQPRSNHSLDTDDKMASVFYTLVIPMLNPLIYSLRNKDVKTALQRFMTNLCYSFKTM
Outline: as §1

OR8J1 = tested on: OR8J1
Chain of OR8J1 (as listed by the source): as the sequence (Q8NGP2 whole entry) above, with Y120C counted along it
Outline: as §1

OR8J3 (Homo sapiens) = OR8J3 (Homo sapiens) (UniProt Q8NGG0)
Chain of OR8J3 (Homo sapiens) (Q8NGG0 whole entry): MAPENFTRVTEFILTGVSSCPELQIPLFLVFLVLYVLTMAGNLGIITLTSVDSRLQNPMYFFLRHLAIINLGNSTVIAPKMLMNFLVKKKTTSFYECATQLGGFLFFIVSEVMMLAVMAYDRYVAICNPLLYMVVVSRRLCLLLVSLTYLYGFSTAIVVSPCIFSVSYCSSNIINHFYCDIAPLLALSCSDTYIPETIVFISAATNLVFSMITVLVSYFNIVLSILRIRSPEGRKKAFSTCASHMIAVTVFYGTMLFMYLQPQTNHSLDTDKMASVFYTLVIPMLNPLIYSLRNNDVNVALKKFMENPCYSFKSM
Outline: as §1

OR8J2 (Homo sapiens) = OR8J2 (Homo sapiens) (UniProt Q8NGG1)
Chain of OR8J2 (Homo sapiens) (Q8NGG1 whole entry): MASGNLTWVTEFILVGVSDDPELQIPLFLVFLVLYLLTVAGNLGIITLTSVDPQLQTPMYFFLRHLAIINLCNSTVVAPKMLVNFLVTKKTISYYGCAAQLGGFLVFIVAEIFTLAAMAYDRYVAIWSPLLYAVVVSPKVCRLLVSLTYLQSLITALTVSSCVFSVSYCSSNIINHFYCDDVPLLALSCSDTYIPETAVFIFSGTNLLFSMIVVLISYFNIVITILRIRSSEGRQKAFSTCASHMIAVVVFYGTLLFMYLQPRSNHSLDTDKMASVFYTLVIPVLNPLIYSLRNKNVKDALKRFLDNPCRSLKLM
Outline: as §1

Measured: odorant receptor agonist call;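 also: active if original authors judged signal statistically different from baseline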

SCc1ccco1
inactive: OR8D1 (Homo sapiens)

Cc1ccc(O)c(C)c1
inactive: OR8D1 (Homo sapiens)

O=Cc1ccc2c(c1)OCO2
inactive: OR8D1 (Homo sapiens)

COc1ccc(C=O)cc1
inactive: OR8D1 (Homo sapiens)

C=CCSSCC=C
inactive: OR8D1 (Homo sapiens)

C=CCc1ccc(OC)cc1
inactive: OR8D1 (Homo sapiens)

C=CCOC(=O)Cc1ccccc1
not listed: OR8J2 (Homo sapiens)
inactive: all other assays above

Cc1c([N+](=O)[O-])c(C)c([N+](=O)[O-])c(C(C)(C)C)c1[N+](=O)[O-]
not listed: OR8B8 L101P | OR8D1 C127G L194P | OR8D1 L194P | OR8D4 C120Y R133K | OR8H2 H120Y Y169C V284M | OR8H3 | OR8J1
inactive: all other assays above

NCC(=O)c1ccccc1
inactive: OR8D1 (Homo sapiens)

CCOC(=O)Cc1ccccc1
inactive: OR8D1 (Homo sapiens)

Cc1ccccc1O
inactive: OR8D1 (Homo sapiens)

CSSC
inactive: OR8D1 (Homo sapiens)
